Results published in ChEMBL document CHEMBL1126566, “Studies on analogues of classical antifolates bearing the naphthoyl group in place of benzoyl in the side chain” (J Med Chem, 1993).
Residue numbers refer to the chain shown, from its start.

Experiments:
L1210 [1] = experiment: Tested for the ability to inhibit growth in vitro against L1210; type: functional, cell-based; details: Mus musculus
L1210 [2] = experiment: Tested for transport into L1210 cells measured as cell influx; type: functional, cell-based, Mus musculus
Mus musculus [3] = experiment: Antitumor activity against E0771 mammary adenocarcinoma in mice at 12 mg/kg (5 days) was determined and […] at day 10 was reported; type: functional
Summary of the method: (§1)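 E0771 mammary adenocarcinoma implanted in mice, five mice per group. Treatment was given daily for 5 days, starting day 3 after implantation. Tumor volume was calculated as 4/3πr³ and averaged on days 7, 10 and 14. T/C (%) is the treated/control tumor volume. Toxic deaths were recorded.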

Mus musculus [4] = experiment: Antitumor activity against E0771 mammary adenocarcinoma in mice at 24 mg/kg(5 days) was determined and […] at day 7 was reported; type: functional; summary of the method: as §1
[5] = Activity relative to saturating aminopterine at 100 uM against CCRF-CEM Folyl-polyglutamate synthetase; type: ADME; details: human
Summary of the method: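 FPGS from CCRF-CEM cells: freeze-thawed lysates fractionated by (NH₄)₂SO₄ (0–40% saturation pellet) and gel sieving, stored at –90 °C in 20% glycerol, free of detectable γ-glutamyl hydrolase. Product was separated on DEAE-cellulose minicolumns. Run in duplicate or triplicate, and each experiment was repeated at least once.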

Mus musculus [6] = experiment: Antitumor activity against E0771 mammary adenocarcinoma in mice at 24 mg/kg(5 days) was determined and […] at day 10 was reported; type: functional
Mus musculus [7] = experiment: Antitumor activity against E0771 mammary adenocarcinoma in mice at 12 mg/kg (5 days) was determined and […] at day 14 was reported; type: functional
HL-60 = experiment: Tested for the ability to inhibit growth in vitro against HL60; type: functional, cell-based; details: Homo sapiens
Mus musculus [8] = experiment: Antitumor activity against E0771 mammary adenocarcinoma in mice at 24 mg/kg(5 days) was determined and tumor volume at day 14 was reported; type: functional
Summary of the method: (§2)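 Mice bearing implanted E0771 mammary adenocarcinoma, five per test group. Dosing was daily for 5 days, starting on day 3 after implantation. Tumor volume (mm³) was calculated as 4/3πr³ and is also expressed as treated/control (%).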

CCRF S-180 = experiment: Tested for the ability to inhibit growth in vitro against S180; type: functional, cell-based; details: Mus musculus
Dihydrofolate reductase [9] = biological target: T1, Dihydrofolate reductase (Mus musculus, UniProt P00375); experiment: Inhibitory activity of Dihydrofolate reductase in L1210 cells; type: cell-based
T1 sequence (P00375 whole entry): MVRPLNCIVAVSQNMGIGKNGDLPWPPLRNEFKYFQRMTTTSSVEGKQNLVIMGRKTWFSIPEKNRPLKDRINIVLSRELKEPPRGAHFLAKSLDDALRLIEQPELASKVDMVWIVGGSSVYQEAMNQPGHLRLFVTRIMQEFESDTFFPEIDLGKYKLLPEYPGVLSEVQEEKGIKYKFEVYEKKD

Mus musculus [10] = experiment: Antitumor activity against E0771 mammary adenocarcinoma in mice at 24 mg/kg(5 days) was determined and tumor volume at day 10 was reported; type: functional; summary of the method: as §2
Mus musculus [11] = experiment: Antitumor activity against E0771 mammary adenocarcinoma in mice at 12 mg/kg(5 days) was determined and tumor volume at day 14 was reported; type: functional; summary of the method: as §2
Mus musculus [12] = experiment: Antitumor activity against E0771 mammary adenocarcinoma in mice at 12 mg/kg(5 days) was determined and tumor volume at day 10 was reported; type: functional; summary of the method: as §2
Mus musculus [13] = experiment: Antitumor activity against E0771 mammary adenocarcinoma in mice at 12 mg/kg(5 days) was determined and tumor volume at day 7 was reported; type: functional; summary of the method: as §2
Mus musculus [14] = experiment: Antitumor activity against E0771 mammary adenocarcinoma in mice at 24 mg/kg(5 days) was determined and tumor volume at day 7 was reported; type: functional; summary of the method: as §2
CCRF-CEM = experiment: Percent inhibition of Folyl-polyglutamate synthase from CCRF-CEM cells; type: cell-based; parameters: concentration or dose not given beside the values; details: Homo sapiens, dose or concentration not given here
Summary of the method: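 FPGS was partially purified from CCRF-CEM cells by (NH₄)₂SO₄ fractionation and gel sieving, with no detectable γ-glutamyl hydrolase. Product was separated on DEAE-cellulose. Percent inhibition is reported.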

Mus musculus [15] = experiment: Antitumor activity against E0771 mammary adenocarcinoma in mice at 12 mg/kg(5 days) was determined and […] at day 7 was reported; type: functional
Mus musculus [16] = experiment: Antitumor activity against E0771 mammary adenocarcinoma in mice at 24 mg/kg(5 days) was determined and […] at day 14 was reported; type: functional
Mus musculus [17] = experiment: Antitumor activity against E0771 mammary adenocarcinoma in mice at 100 mg/kg(5 days) was determined and tumor volume at day 14 was reported; type: functional; summary of the method: as §2
Mus musculus [18] = experiment: Antitumor activity against E0771 mammary adenocarcinoma in mice at 150 mg/kg(5 days) was determined and tumor volume at day 14 was reported; type: functional; summary of the method: as §2
Mus musculus [19] = experiment: Antitumor activity against E0771 mammary adenocarcinoma in mice at 100 mg/kg(5 days) was determined and […] at day 14 was reported; type: functional
[20] = biological target: T2, Folylpolyglutamate synthase, mitochondrial (Mus musculus) (UniProt P48760); experiment: Specific activity of L1210 Folyl-polyglutamate synthase
T2 sequence (whole entry): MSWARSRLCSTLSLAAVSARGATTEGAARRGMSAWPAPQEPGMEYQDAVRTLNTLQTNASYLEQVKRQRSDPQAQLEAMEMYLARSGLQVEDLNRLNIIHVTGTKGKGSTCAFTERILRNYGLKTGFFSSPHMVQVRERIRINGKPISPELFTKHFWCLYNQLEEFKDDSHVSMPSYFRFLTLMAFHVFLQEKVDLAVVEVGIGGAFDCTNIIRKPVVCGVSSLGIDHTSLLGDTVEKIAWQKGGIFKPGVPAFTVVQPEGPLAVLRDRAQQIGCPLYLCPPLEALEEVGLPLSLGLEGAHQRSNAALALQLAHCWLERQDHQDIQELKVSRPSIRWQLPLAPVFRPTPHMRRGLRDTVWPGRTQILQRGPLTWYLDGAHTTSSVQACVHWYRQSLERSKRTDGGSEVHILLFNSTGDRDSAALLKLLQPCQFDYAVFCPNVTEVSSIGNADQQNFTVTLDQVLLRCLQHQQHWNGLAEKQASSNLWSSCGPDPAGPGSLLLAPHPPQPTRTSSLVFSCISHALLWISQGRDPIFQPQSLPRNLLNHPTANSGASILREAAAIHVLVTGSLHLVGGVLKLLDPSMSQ
Summary of the method: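 FPGS from L1210 cells was assayed by [³H]glutamate ligation, like the human enzyme assay. Each folate substrate was at 100 μM, and only specific activity was measured.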

[21] = Ratio of Vmax and Km against CCRF-CEM Folyl-polyglutamate synthetase; type: ADME; details: human
Summary of the method: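 Substrate assay with CCRF-CEM FPGS. Analogue replaced aminopterin at 0–100 μM (0–200 μM for one analogue). Buffer held 5 mM ATP, 10 mM MgCl₂, 4 mM L-[³H]Glu, pH 8.4, 37 °C. Ligated glutamate was separated on DEAE-cellulose. Assays were run in duplicate or triplicate within linear enzyme and time ranges, and each experiment was repeated. Vmax (relative to aminopterin) and Km give V/K.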

Mus musculus [22] = experiment: Antitumor activity against E0771 mammary adenocarcinoma in mice at 100 mg/kg(5 days) was determined and […] at day 10 was reported; type: functional
Mus musculus [23] = experiment: Antitumor activity against E0771 mammary adenocarcinoma in mice at 100 mg/kg(5 days) was determined and tumor volume at day 10 was reported; type: functional; summary of the method: as §2
Mus musculus [24] = experiment: Antitumor activity against E0771 mammary adenocarcinoma in mice at 100 mg/kg(5 days) was determined and tumor volume at day 7 was reported; type: functional; summary of the method: as §2
Dihydrofolate reductase [25] = biological target: T3, Dihydrofolate reductase (Pneumocystis carinii, UniProt P16184); experiment: Tested for inhibition against Pneumocystis carinii DHFR (dihydrofolate reductase)
T3 sequence (P16184 whole entry): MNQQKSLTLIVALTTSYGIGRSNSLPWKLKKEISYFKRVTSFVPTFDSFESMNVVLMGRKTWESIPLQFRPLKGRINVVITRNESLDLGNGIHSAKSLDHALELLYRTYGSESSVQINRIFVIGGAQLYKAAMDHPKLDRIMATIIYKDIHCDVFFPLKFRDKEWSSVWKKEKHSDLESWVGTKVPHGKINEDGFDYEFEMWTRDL

Mus musculus [26] = experiment: Antitumor activity against E0771 mammary adenocarcinoma in mice at 150 mg/kg(5 days) was determined and tumor volume at day 7 was reported; type: functional; summary of the method: as §2
Mus musculus [27] = experiment: Antitumor activity against E0771 mammary adenocarcinoma in mice at 150 mg/kg(5 days) was determined and tumor volume at day 10 was reported; type: functional; summary of the method: as §2
Mus musculus [28] = experiment: Antitumor activity against E0771 mammary adenocarcinoma in mice at 150 mg/kg(5 days) was determined and […] at day 7 was reported; type: functional
Mus musculus [29] = experiment: Antitumor activity against E0771 mammary adenocarcinoma in mice at 100 mg/kg(5 days) was determined and […] at day 7 was reported; type: functional
Mus musculus [30] = experiment: Antitumor activity against E0771 mammary adenocarcinoma in mice at 150 mg/kg(5 days) was determined and […] at day 10 was reported; type: functional
Dihydrofolate reductase [31] = biological target: T4, Dihydrofolate reductase (Rattus norvegicus, UniProt Q920D2); experiment: Tested for inhibition against rat liver DHFR (dihydrofolate reductase)
T4 sequence (Q920D2 whole entry): T1 sequence (P00375 whole entry) with P27L, R85Q, R99K, I115V, G155E, V170I

Mus musculus [32] = experiment: Antitumor activity against E0771 mammary adenocarcinoma in mice at 150 mg/kg(5 days) was determined and […] at day 14 was reported; type: functional

With Cc1c(CN(C)c2ccc(C(=O)NC(CCC(=O)O)C(=O)O)c3ccccc23)cnc2nc(N)nc(N)c12 (stereo not drawn) the IC50 (L1210 [1]) was 2.4 nM, the Ki (L1210 [2]) was 660 nM and the T/C (Mus musculus [3]) was 53%. For the same compound, the T/C (Mus musculus [4]) was 39%, the “Relative Vmax” value [5] was 0.04 and the T/C (Mus musculus [6]) was 19%. It also gave a T/C (Mus musculus [7]) of 60%, an IC50 (HL-60) of 0.56 nM and a Tumor volume (Mus musculus [8]) of 493 mm**3. The IC50 (CCRF S-180) was 2.6 nM, the Ki (Dihydrofolate reductase [9]) was 0.00484 nM and the Tumor volume (Mus musculus [10]) was 119 mm**3. It also gave a Tumor volume (Mus musculus [11]) of 1048 mm**3, a Tumor volume (Mus musculus [12]) of 333 mm**3 and a Tumor volume (Mus musculus [13]) of 108 mm**3. The Tumor volume (Mus musculus [14]) was 87 mm**3, the inhibition (CCRF-CEM) was 10% and the T/C (Mus musculus [15]) was 49%. It also gave a T/C (Mus musculus [16]) of 28%.

With CN(Cc1cnc2nc(N)nc(N)c2n1)c1ccc(C(=O)NC(CCC(=O)O)C(=O)O)c2ccccc12 (stereo not drawn) the Tumor volume (Mus musculus [17]) was 839 mm**3, the IC50 (L1210 [1]) was 9 nM and the Ki (L1210 [2]) was 1040 nM. For the same compound, the Tumor volume (Mus musculus [18]) was 493 mm**3, the Km (Homo sapiens) was 82 µM and the T/C (Mus musculus [19]) was 48%. For the same compound, the “Relative Vmax” value [5] was 0.27, the Specific activity (pM hr-1 (mg of protein)-1) [20] was 0.18 and the V/K [21] was 0.0033. For the same compound, the T/C (Mus musculus [22]) was 43%, the Tumor volume (Mus musculus [23]) was 268 mm**3 and the IC50 (HL-60) was 3.3 nM. It also gave a Tumor volume (Mus musculus [24]) of 82 mm**3, an IC50 (CCRF S-180) of 9.3 nM and a Ki (Dihydrofolate reductase [9]) of 0.00522 nM. The IC50 (Dihydrofolate reductase [25]) was 0.00019 nM, the Tumor volume (Mus musculus [26]) was 62 mm**3 and the Tumor volume (Mus musculus [27]) was 144 mm**3. It also gave an inhibition (CCRF-CEM) of 3%, a T/C (Mus musculus [28]) of 28% and a T/C (Mus musculus [29]) of 37%. For the same compound, the T/C (Mus musculus [30]) was 23%, the IC50 (Dihydrofolate reductase [31]) was 0.0025 nM and the T/C (Mus musculus [32]) was 28%.
